Reference: ChEMBL document CHEMBL1131069 (J Med Chem, 1998)

Key:
Mus musculus [1] = assay: Anticonvulsant activity determined at 4 hours after the administration of compound using MES test.(++= signify activity at 100 mg/kg); format: functional, organism-based; parameters: dose 100 mg/kg
Summary of the method: (§1)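 Male CF-1 albino mice (18-25 g) dosed intraperitoneally at 30, 100 or 300 mg/kg. Protection against maximal electroshock-induced seizures was scored 30 min or 4 h after dosing.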

Rattus norvegicus [2] = assay: Anticonvulsant activity was determined in rats at a dose of 30 mg/kg after 4 hour by MES test. (++++ denotes activity in 75-100% of administered animals); format: functional, organism-based; parameters: dose 30 mg/kg
Rattus norvegicus [3] = assay: Anticonvulsant activity was determined in rats at a dose of 30 mg/kg after 15 minutes by MES test. (++++ denotes activity in 75-100% of administered animals); format: functional, organism-based; parameters: dose 30 mg/kg
[4] = Neurotoxicity determined at 30 minutes after the administration of compound by rotarod test.(- denotes activity at 300 mg/kg); format: toxicity, organism-based; parameters: dose 300 mg/kg; conditions: mouse, in vivo, 0.5 h
Summary of the method: (§2)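 Male CF-1 mice dosed ip at 30, 100 or 300 mg/kg and tested 30 min or 4 h later on a 1-in. knurled rod turning at 6 rpm. A deficit was failure to stay on the rod for 1 min in each of three trials. Coding: ++ 100, + 300 mg/kg; - means none at 300 mg/kg.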

[5] = Neurotoxicity determined at 4 hours after the administration of compound by rotarod test(- denotes activity at 300 mg/kg); format: toxicity, organism-based; parameters: dose 300 mg/kg; conditions: mouse, in vivo; summary of the method: as §2
[6] = Toxicity was determined in rats at a dose of 30 mg/kg after 4 hour. (- denotes no activity in administered animals).; format: organism-based; parameters: dose 30 mg/kg; conditions: rat, in vivo
Summary of the method: (§3)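 Male Sprague-Dawley rats given a single oral dose of 30 mg/kg and assessed for toxicity 4 h after dosing, with at least four animals per time point. Score is the fraction of animals affected (+ 0-25%); - means no toxicity.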

Rattus norvegicus [7] = assay: Anticonvulsant ED50 activity by MES test in rats dosed orally; format: functional; conditions: po
Summary of the method: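 Male Sprague-Dawley rats (100-150 g) dosed orally. ED50 is the dose protecting 50% of animals against maximal electroshock-induced seizures. […]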

Mus musculus [8] = assay: Anticonvulsant activity determined at 30 minutes after the administration of compound using MES test. (++= signify activity at 100 mg/kg); format: functional, organism-based; parameters: dose 100 mg/kg; summary of the method: as §1
Mus musculus [9] = assay: Anticonvulsant activity determined at 4 hours after the administration of compound using sc Ptz test.(+ = signify activity at 300 mg/kg); format: functional, organism-based; parameters: dose 300 mg/kg
Summary of the method: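 Male CF-1 mice (18-25 g) dosed ip at 30, 100 or 300 mg/kg. Pentylenetetrazol in 0.9% NaCl was injected sc at 0.01 mL/g. Tests were run 30 min or 4 h after dosing.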

Rattus norvegicus [10] = assay: Anticonvulsant activity was determined in rats at a dose of 30 mg/kg after 1 hour by MES test. (++++ denotes activity in 75-100% of administered animals); format: functional, organism-based; parameters: dose 30 mg/kg
[11] = Apparent IC50 value by [3H]batrachotoxinin-A-20-alpha-benzoate-binding test performed in rat brain synaptosomes; format: subcellular
Summary of the method: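 Rat brain synaptosomes, about 400 µg protein per assay, incubated 2 h at 37 °C, pH 7.4, in choline chloride/HEPES/glucose/KCl medium with 10 nM [³H]batrachotoxinin-A-20α-benzoate and scorpion venom. Stopped with cold-free choline chloride/HEPES/CaCl₂/MgSO₄ washes, filtered on GF/B, bound radioactivity counted. Protein by Bradford. Apparent IC50 from quadruplicate measurements, mean ± SD.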

[12] = Neurotoxicity determined at 4 hours after the administration of compound by rotarod test(+ = signify activity at 300 mg/kg); format: toxicity, organism-based; parameters: dose 300 mg/kg; conditions: mouse, in vivo; summary of the method: as §2
Mus musculus [13] = assay: Anticonvulsant activity determined at 30 minutes after the administration of compound using MES test. (+ = signify activity at 300 mg/kg); format: functional, organism-based; parameters: dose 300 mg/kg; summary of the method: as §1
[14] = Neurotoxicity determined at 30 minutes after the administration of compound by rotarod test.(+ = signify activity at 300 mg/kg); format: toxicity, organism-based; parameters: dose 300 mg/kg; conditions: mouse, in vivo, 0.5 h; summary of the method: as §2
[15] = Neurotoxicity determined at 4 hours after the administration of compound by rotarod test (+ = signify activity at 300 mg/kg); format: toxicity, organism-based; parameters: dose 300 mg/kg; conditions: mouse, in vivo; summary of the method: as §2
Mus musculus [16] = assay: Anticonvulsant activity determined at 30 minutes after the administration of compound using MES test.(++= signify activity at 100 mg/kg); format: functional, organism-based; parameters: dose 100 mg/kg; summary of the method: as §1
Rattus norvegicus [17] = assay: Anticonvulsant activity was determined in rats at a dose of 30 mg/kg after 2 hour by MES test. (+ denotes activity in 0-25% of administered animals).; format: functional, organism-based; parameters: dose 30 mg/kg
Rattus norvegicus [18] = assay: Anticonvulsant activity was determined in rats at a dose of 30 mg/kg after 4 hour by MES test. (++ denotes activity in 25-50% of administered animals).; format: functional, organism-based; parameters: dose 30 mg/kg
[19] = Neurotoxicity determined at 4 hours after the administration of compound by rotarod test (- denotes activity at 300 mg/kg); format: toxicity, organism-based; parameters: dose 300 mg/kg; conditions: mouse, in vivo; summary of the method: as §2
Rattus norvegicus [20] = assay: Anticonvulsant activity was determined in rats at a dose of 30 mg/kg after 1 hour by MES test. (+ denotes activity in 0-25% of administered animals).; format: functional, organism-based; parameters: dose 30 mg/kg
Rattus norvegicus [21] = assay: Anticonvulsant activity was determined in rats at a dose of 30 mg/kg after 4 hour by MES test. (+ denotes activity in 0-25% of administered animals).; format: functional, organism-based; parameters: dose 30 mg/kg
Rattus norvegicus [22] = assay: Toxicity was determined in rats at a dose of 30 mg/kg after 4 hour. (+ denotes activity in 0-25% of administered animals).; format: functional, organism-based; parameters: dose 30 mg/kg; summary of the method: as §3

Row | Compound | Activity (Mus musculus [1]) | Activity (Rattus norvegicus [2]) | Activity [4] | Activity [6] | ED50 (Rattus norvegicus [7]) | Activity (Mus musculus [8]) | IC50 [11] | Activity [14] | Activity [19] | also measured
1 | Cc1cccc(C)c1NC(=O)c1ccc(N)cc1 [AMELTOLIDE] | Activity at 300 mg/kg | ++ | Activity at 300 mg/kg | Activity at 300 mg/kg | 135 µmol/kg | – | – | – | – | Activity (Rattus norvegicus [3]): ++; Activity [5]: Activity at 300 mg/kg
2 | Cc1cccc(C)c1N1C(=O)c2ccc([N+](=O)[O-])cc2C1=O | Activity at 300 mg/kg | ++ | Activity at 300 mg/kg | – | 131 µmol/kg | Activity at 300 mg/kg | 184 µM | – | – | Activity (Mus musculus [9]): Activity at 300 mg/kg; Activity (Rattus norvegicus [10]): ++; Activity [12]: Activity at 300 mg/kg
3 | CC1(C)CC(NC(=O)c2ccc([N+](=O)[O-])cc2)CC(C)(C)N1 | – | – | – | signifies activity at 300 mg/kg | > 650 µmol/kg | – | 25.8 µM | signifies activity at 300 mg/kg | – | Activity (Mus musculus [13]): signifies activity at 300 mg/kg; Activity [15]: signifies activity at 300 mg/kg
4 | O=C1NC(=O)C(c2ccccc2)(c2ccccc2)N1 [PHENYTOIN] | – | – | – | – | 121 µmol/kg | – | 0.86 µM | – | – | –
5 | Cc1cccc(C)c1N1C(=O)c2ccc(Cl)cc2C1=O | activity in 0-25% of administered animals | – | – | – | 354 µmol/kg | – | 47.8 µM | activity in 0-25% of administered animals | activity in 0-25% of administered animals | Activity (Mus musculus [16]): activity in 0-25% of administered animals; Activity (Rattus norvegicus [17]): activity in 0-25% of administered animals; Activity (Rattus norvegicus [18]): activity in 0-25% of administered animals
6 | Cc1cccc(C)c1N1C(=O)c2ccc(O)cc2C1=O | activity in 0-25% of administered animals | – | activity in 0-25% of administered animals | – | 369 µmol/kg | activity in 0-25% of administered animals | 1.86 µM | – | activity in 0-25% of administered animals | Activity (Rattus norvegicus [20]): activity in 0-25% of administered animals; Activity (Rattus norvegicus [21]): activity in 0-25% of administered animals; Activity (Rattus norvegicus [22]): activity in 0-25% of administered animals
